Measured values: ChEMBL document CHEMBL4219193, “Synthesis, biological evaluation and molecular docking study of 1-amino-2-aroylnaphthalenes against prostate cancer” (Bioorg Med Chem Lett, 2018)
Active and inactive are the calls of the source.

Experiments:
Assay type in all cases: cell-based
[1] = target: RAC-beta serine/threonine-protein kinase (Homo sapiens) (UniProt P31751); assay: Inhibition of AKT2 phosphorylation in human PC3 cells at 14 uM after 12 to 24 hrs by Western blot analysis
How it was run: (§1)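 Immunoblotting of PC-3 lysates for procaspase 8, procaspase 9 and phosphorylated Akt1, 2 and 3 after treatment at 14 µM, with samples collected at different time points.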

[2] = target: RAC-gamma serine/threonine-protein kinase (Homo sapiens) (UniProt Q9Y243); assay: Inhibition of AKT3 phosphorylation in human PC3 cells at 14 uM after 12 to 24 hrs by Western blot analysis; how it was run: as §1
Sequence of RAC-gamma serine/threonine-protein kinase (Homo sapiens) (Q9Y243 whole entry): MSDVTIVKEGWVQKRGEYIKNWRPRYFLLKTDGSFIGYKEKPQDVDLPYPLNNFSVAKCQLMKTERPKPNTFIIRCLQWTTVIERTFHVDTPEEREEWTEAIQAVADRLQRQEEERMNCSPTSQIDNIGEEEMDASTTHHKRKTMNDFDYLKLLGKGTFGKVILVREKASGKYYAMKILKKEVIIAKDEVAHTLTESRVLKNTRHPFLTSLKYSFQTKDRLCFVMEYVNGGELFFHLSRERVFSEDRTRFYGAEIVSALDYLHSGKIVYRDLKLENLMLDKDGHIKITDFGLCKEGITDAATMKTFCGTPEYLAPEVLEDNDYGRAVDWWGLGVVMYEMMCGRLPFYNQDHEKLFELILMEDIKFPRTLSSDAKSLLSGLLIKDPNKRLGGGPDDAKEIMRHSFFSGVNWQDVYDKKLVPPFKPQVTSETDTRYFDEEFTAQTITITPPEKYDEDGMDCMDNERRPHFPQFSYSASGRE

[3] = target: RAC-alpha serine/threonine-protein kinase (Homo sapiens) (UniProt P31749); assay: Inhibition of AKT1 phosphorylation in human PC3 cells at 14 uM after 12 to 24 hrs by Western blot analysis; how it was run: as §1
Sequence of RAC-alpha serine/threonine-protein kinase (Homo sapiens) (P31749 whole entry): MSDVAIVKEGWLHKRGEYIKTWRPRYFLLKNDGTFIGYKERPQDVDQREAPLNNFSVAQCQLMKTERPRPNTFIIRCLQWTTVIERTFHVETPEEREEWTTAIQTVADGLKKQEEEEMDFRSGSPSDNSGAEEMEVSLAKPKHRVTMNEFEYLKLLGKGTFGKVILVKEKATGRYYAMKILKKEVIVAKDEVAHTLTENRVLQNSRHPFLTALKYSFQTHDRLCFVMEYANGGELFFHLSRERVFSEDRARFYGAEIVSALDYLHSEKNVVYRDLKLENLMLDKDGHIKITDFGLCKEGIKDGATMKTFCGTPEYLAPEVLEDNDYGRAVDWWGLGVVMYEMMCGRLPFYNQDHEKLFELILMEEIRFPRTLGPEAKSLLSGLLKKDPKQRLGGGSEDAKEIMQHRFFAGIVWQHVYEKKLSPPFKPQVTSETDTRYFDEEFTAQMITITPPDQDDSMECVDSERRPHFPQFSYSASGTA

Measured: inhibition

Sequence of RAC-beta serine/threonine-protein kinase (Homo sapiens) (P31751 whole entry): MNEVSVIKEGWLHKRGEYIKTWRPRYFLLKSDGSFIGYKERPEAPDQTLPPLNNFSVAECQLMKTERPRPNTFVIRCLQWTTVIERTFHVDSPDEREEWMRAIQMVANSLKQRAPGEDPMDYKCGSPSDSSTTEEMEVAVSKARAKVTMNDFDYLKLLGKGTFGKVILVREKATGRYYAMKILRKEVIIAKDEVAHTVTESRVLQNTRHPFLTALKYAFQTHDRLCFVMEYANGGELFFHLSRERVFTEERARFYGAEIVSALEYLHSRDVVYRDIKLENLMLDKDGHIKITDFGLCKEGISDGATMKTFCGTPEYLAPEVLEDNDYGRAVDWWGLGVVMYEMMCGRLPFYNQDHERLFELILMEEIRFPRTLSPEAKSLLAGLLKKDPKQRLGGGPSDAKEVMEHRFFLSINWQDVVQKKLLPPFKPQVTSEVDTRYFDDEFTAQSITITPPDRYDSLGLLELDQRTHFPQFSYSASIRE

CSc1c(C(=O)c2ccc(Br)cc2)c(N)c2ccccc2c1C#N
active: [1] | [2] | [3]
